Test results: ChEMBL document CHEMBL1147901, “Anticancer, neuroprotective activities and computational studies of 2-amino-1,3,4-thiadiazole based compound” (Bioorg Med Chem, 2007)
Active and inactive are the calls of the source.

Columns and labels:
HT-29 = test: Antiproliferative activity against human HT29 cells at 5 uM after 96 hrs by MTT assay; assay type: functional, cell-based; conditions: HT-29, 96 h
How it was run: (§1)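 MTT viability. Seeded per well at 0.5 × 10^4 (C6), 1 × 10^4 (TE671, A549) or 3 × 10^4 (HT-29, SK-N-AS). Next day exposed to serial dilutions (5–100 µM) in fresh medium with 10% FBS at 37 °C, 5% CO2 for 96 h. MTT (5 mg/mL) for 4 h, formazan dissolved overnight in 10% SDS/0.01 N HCl, A570. Threshold concentration giving antiproliferative effect recorded.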

C6 [1] = test: Antiproliferative activity against rat glioma C6 cells at 25 uM after 96 hrs by MTT assay; assay type: functional, cell-based; conditions: C6, 96 h; how it was run: as §1
C6 [2] = test: Antiproliferative activity against rat glioma C6 cells assessed as decreased cell division after 48 hrs; assay type: functional, cell-based; conditions: C6, 48 h
How it was run: (§2)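 BrdU ELISA. Cells seeded at 2 × 10^4 (A549) or 1 × 10^4 (C6) per well. Next day, fresh medium containing serial dilutions (5–50 µM) was added for 48 h. Cells were then labelled with 10 µM BrdU for 2 h, fixed/denatured 30 min, probed with peroxidase anti-BrdU and developed with TMB. Stopped with 1 M H2SO4, A450. Mean normalized OD ±SEM of 5–8 trials, linear regression.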

Rattus norvegicus [3] = organism: Rattus norvegicus; test: Neuroprotective activity against glutamate-induced neurotoxicity in rat cortical neurons; assay type: functional
How it was run: (§3)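 Cortical neurons from E18 Wistar rat fetuses, plated at 5 × 10^5 cells/mL on poly-L-lysine in B-27/Neurobasal medium and grown to 14 days. Insult was glutamate (500 µM) or serum deprivation (Neurobasal without B-27), alone or with 10 or 25 µM compound, for 48 h. MTT read-out as mean normalized OD ±SEM of 4–8 trials.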

Rattus norvegicus [4] = organism: Rattus norvegicus; test: Neuroprotective activity against serum deprivation induced neurotoxicity in rat cortical neurons; assay type: functional; how it was run: as §3
TE-671 = test: Antiproliferative activity against human TE671 cells at 10 uM after 96 hrs by MTT assay; assay type: functional, cell-based; conditions: TE-671, 96 h; how it was run: as §1
SK-N-AS = test: Antiproliferative activity against human SK-N-AS cells at 25 uM after 96 hrs by MTT assay; assay type: functional, cell-based; how it was run: as §1
A549 [5] = test: Antiproliferative activity against human A549 cells assessed as decreased cell division after 48 hrs; assay type: functional, cell-based; conditions: A549, 48 h; how it was run: as §2
C6 [6] = test: Inhibition of rat glioma C6 cell migration at 5 uM after 24 hrs; assay type: functional, cell-based
How it was run: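 Scratch-wound assay. 1 × 10^6 C6 cells were plated per 4-cm dish. Next day the monolayer was scratched with a pipette tip and rinsed twice with PBS. Fresh medium alone or with 5 µM compound for 24 h, then May-Grünwald–Giemsa staining. Cells migrated into the wound were counted on micrographs as mean per field ±SEM over 50 wound areas from four micrographs; Student's t test.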

A549 [7] = test: Antiproliferative activity against human A549 cells at 10 uM after 96 hrs by MTT assay; assay type: functional, cell-based; conditions: A549, 96 h; how it was run: as §1

IC50 (HT-29): 33.1 µM | IC50 (SK-N-AS): 54.7 µM | IC50 (A549 [5]): 13.7 µM | IC50 (A549 [7]): 22.8 µM
Structure (SMILES): Oc1ccc(-c2nnc(Nc3ccc(F)cc3)s2)c(O)c1
IC50 (C6 [1]): 27.3 µM | IC50 (C6 [2]): 23.5 µM | Activity (Rattus norvegicus [3]): Dose-dependent effect | Activity (Rattus norvegicus [4]): Dose-dependent effect | IC50 (TE-671): 26 µM | Activity (C6 [6]): Active
